Test results: ChEMBL document CHEMBL1122071, “Avermectin acyl derivatives with anthelmintic activity” (1982)

Tests used:
Format in all cases: functional
Cooperia curticei [1] = test: Anthelmintic efficacy against adult Cooperia curticei. in sheep at dose of 0.1 mg/kg administered subcutaneously; conditions: route subcutaneous
Cooperia curticei [2] = test: Anthelmintic efficacy against immature (EL4) Cooperia curticei. in sheep at dose of 0.1 mg/kg administered subcutaneously; conditions: route subcutaneous
Haemonchus contortus = test: Anthelmintic efficacy against adult Haemonchus contortus (H.c) in sheep at dose of 0.1 mg/kg administered subcutaneously; conditions: route subcutaneous
Procedure, shortened: (§1)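 Experimentally infected lambs carrying mixed nematode species each received 0.1 mg/kg by subcutaneous injection, one sheep per treatment. An untreated infected group of 6 lambs served as comparison, with worm burdens given as the geometric mean number of worms per lamb. Efficacy was scored for each parasite species.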

[3] = test system: Oesophagostomum columbianum; test: Anthelmintic efficacy against Oseophagostomum columbianum (Oe. c) in sheep at dose of 0.1 mg/kg administered subcutaneously; conditions: route subcutaneous; procedure, shortened: as §1
Trichostrongylus axei = test: Anthelmintic efficacy against Trichostrongylus axei (T.a) in sheep at dose of 0.1 mg/kg administered subcutaneously; 60-89; conditions: route subcutaneous; procedure, shortened: as §1
[4] = test system: Trichostrongylus colubriformis; test: Minimal dose necessary to eliminate > 83% of Trichostrongylus colubriformis infection in gerbils
[5] = test system: Trichostrongylus colubriformis; test: Anthelmintic efficacy against Trichostrongylus colubriformis (T.c) in sheep at dose of 0.1 mg/kg administered subcutaneously; conditions: route subcutaneous; procedure, shortened: as §1

For `CC[C@H](C)[C@H]1O[C@]2(C=C[C@@H]1C)C[C@@H]1C[C@@H](C/C=C(\C)[C@@H](O[C@H]3C[C@@H](OC)[C@@H](O[C@H]4C[C@@H](OC)[C@@H](OC(=O)CCC(=O)O)[C@H](C)O4)[C@H](C)O3)[C@@H](C)/C=C/C=C3\CO[C@@H]4[C@H](O)C(C)=C[C@@H](C(=O)O1)[C@]34O)O2`, the Efficacy (Cooperia curticei [1]) was over 90%, the Efficacy (Cooperia curticei [2]) was over 90% and the Efficacy (Haemonchus contortus) was over 90%. For the same molecule, the Efficacy [3] was over 90%, the Efficacy (Trichostrongylus axei) was 60% and the Dose [4] was 0.03 mg/kg. For the same molecule, the Efficacy [5] was over 90%.
